Results taken from PMC13154657 (Journal of Advanced Research, 2025).

Assays:
[1] = within 60 min; cited from earlier work
[2] = system: DSS-induced experimental colitis; experiment: DSS-induced experimental colitis model in mice; type: in vivo; conditions: DB07565 rectally daily
How it was run: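 Male C57BL/6 J mice, 7–8 weeks, randomised by weight into groups of six. Colitis induced with 3 % (w/v) DSS in drinking water for 7 days. Test compound dissolved in DMSO, diluted in PBS to 50 or 100 μM, given rectally at 100 µl/mouse daily. Oral 5-ASA 50 mg/kg daily as reference. Colons fixed in 4 % PFA and paraffin-embedded. 5 μm sections stained with H&E; immunofluorescence for Claudin-1, Occludin and ZO-1 at 4 ℃ overnight, 1 h secondary, DAPI 10 min.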

human P2Y14 receptor = target: T1, human P2Y14 receptor (Homo sapiens, UniProt Q15391); experiment: In vitro P2Y14R antagonistic activity; type: cell-based
T1 sequence (Q15391 1-338): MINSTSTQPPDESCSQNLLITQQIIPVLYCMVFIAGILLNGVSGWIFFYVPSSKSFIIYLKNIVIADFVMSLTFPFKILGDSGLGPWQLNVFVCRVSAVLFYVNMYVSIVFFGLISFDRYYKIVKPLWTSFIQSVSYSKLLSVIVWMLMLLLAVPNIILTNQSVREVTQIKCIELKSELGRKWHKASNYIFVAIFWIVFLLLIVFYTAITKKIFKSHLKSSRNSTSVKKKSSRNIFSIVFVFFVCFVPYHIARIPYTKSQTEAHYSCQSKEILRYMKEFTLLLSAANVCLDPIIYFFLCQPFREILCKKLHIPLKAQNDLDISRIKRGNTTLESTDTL
How it was run: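 hP2Y14-HEK293 cells (HEK293 stably expressing human P2Y14R) grown in DMEM with 10 % FBS and 1 % penicillin/streptomycin. Seeded at 10,000 cells/well in 384-well plates and preincubated 30 min at 37 °C with test compound or DMSO. Stimulated with UDPG; intracellular cAMP measured by cAMP-Glo luminescence on a plate reader. N = 3.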

HT-29 cells = experiment: Cell viability assay; type: cell-based; conditions: 100 μM, 24 h, CCK-8, N = 5
How it was run: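 HT-29 cells cultured in DMEM with 10 % FBS and 1 % penicillin/streptomycin at 37 °C, 5 % CO2. Seeded at 10,000 cells/well in 96-well plates and exposed to test compound or DMSO for 24 h at 37 °C. Viability read with CCK-8 per kit instructions; N = 5.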

IC50 (human P2Y14 receptor): 1.58 nM
SMILES: O=C(O)CCC(=O)OC[C@@H](NC(=O)C(Cl)Cl)[C@H](O)c1ccc([N+](=O)[O-])cc1 [DB07565, Chloramphenicol succinate]
degradation in intestinal fluid [1]: less than 10%
histopathological analysis of colon (H&E) ([2]; C57BL/6 J mice, 3 % DSS 7 days): mitigated DSS-induced tissue damage and inflammatory cell infiltration in the colon
gut barrier function, immunofluorescence of tight junction proteins (Claudin-1, Occludin, ZO-1) ([2]; colon tissue of DSS-treated mice): markedly enhanced gut barrier function
cytotoxicity (cell viability) (HT-29 cells): low cytotoxicity
